Laboratory results as given in ChEMBL document CHEMBL4138303, “Discovery and in Vitro Optimization of 3-Sulfamoylbenzamides as ROMK Inhibitors” (ACS Med Chem Lett, 2018).
Positions count from the first letter of the chain named. Activity calls are given as the source filed them. The calls are words filed in the database; no cut-off is given here.

Experiments:
[1] = target: T1, ATP-sensitive inward rectifier potassium channel 10 (Homo sapiens) (UniProt P78508); experiment: Inhibition of Kir4.1 (unknown origin) expressed in CHO cells at 10 uM at -75 mV holding potential by whole cell patch clamp method relative to control; assay type: cell-based
T1 sequence (whole entry): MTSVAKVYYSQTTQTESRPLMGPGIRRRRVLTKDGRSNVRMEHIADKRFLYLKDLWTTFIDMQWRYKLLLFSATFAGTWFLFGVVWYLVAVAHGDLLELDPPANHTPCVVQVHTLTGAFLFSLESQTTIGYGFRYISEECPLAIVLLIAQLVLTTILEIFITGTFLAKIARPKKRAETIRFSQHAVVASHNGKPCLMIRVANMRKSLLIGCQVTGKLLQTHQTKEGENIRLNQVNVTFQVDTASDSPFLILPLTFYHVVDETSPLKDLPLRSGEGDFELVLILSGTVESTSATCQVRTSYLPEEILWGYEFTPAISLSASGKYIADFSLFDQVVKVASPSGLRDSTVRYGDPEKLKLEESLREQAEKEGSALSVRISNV
How it was run: (§1)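 Whole-cell patch-clamp recordings in CHO cells stably expressing either Kir2.1 or Kir4.1.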

[2] = target: T2, Kir2.1 (inward rectifier potassium channel 2) (Homo sapiens, UniProt P63252); experiment: Inhibition of Kir2.1 (unknown origin) expressed in CHO cells at 10 uM at -75 mV holding potential by whole cell patch clamp method relative to control; assay type: cell-based; settings: CHO cells expressing Kir2.1; how it was run: as §1
T2 sequence (P63252 whole entry): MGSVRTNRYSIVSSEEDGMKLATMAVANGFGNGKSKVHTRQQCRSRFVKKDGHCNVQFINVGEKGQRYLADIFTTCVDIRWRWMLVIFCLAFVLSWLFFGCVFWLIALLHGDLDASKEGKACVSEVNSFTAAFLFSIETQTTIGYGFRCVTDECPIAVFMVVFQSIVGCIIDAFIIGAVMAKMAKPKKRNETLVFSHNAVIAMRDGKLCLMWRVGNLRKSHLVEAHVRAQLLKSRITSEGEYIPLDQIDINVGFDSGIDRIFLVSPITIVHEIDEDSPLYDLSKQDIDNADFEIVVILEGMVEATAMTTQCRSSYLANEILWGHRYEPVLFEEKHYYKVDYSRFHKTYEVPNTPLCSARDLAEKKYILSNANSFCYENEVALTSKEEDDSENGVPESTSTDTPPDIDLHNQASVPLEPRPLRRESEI

[3] = Octanol-sodium phosphate buffer partition coefficient, log D of the compound at pH 7.4 by shake flask method; assay type: physicochemical
[4] = target: Voltage-gated inwardly rectifying potassium channel KCNH2 (Homo sapiens, UniProt Q12809); experiment: Displacement of fluorescent-labelled dofetilide from human ERG expressed in HEK293 cell membrane homogenates; assay type: cell membranes
Sequence of Voltage-gated inwardly rectifying potassium channel KCNH2 (Q12809 whole entry): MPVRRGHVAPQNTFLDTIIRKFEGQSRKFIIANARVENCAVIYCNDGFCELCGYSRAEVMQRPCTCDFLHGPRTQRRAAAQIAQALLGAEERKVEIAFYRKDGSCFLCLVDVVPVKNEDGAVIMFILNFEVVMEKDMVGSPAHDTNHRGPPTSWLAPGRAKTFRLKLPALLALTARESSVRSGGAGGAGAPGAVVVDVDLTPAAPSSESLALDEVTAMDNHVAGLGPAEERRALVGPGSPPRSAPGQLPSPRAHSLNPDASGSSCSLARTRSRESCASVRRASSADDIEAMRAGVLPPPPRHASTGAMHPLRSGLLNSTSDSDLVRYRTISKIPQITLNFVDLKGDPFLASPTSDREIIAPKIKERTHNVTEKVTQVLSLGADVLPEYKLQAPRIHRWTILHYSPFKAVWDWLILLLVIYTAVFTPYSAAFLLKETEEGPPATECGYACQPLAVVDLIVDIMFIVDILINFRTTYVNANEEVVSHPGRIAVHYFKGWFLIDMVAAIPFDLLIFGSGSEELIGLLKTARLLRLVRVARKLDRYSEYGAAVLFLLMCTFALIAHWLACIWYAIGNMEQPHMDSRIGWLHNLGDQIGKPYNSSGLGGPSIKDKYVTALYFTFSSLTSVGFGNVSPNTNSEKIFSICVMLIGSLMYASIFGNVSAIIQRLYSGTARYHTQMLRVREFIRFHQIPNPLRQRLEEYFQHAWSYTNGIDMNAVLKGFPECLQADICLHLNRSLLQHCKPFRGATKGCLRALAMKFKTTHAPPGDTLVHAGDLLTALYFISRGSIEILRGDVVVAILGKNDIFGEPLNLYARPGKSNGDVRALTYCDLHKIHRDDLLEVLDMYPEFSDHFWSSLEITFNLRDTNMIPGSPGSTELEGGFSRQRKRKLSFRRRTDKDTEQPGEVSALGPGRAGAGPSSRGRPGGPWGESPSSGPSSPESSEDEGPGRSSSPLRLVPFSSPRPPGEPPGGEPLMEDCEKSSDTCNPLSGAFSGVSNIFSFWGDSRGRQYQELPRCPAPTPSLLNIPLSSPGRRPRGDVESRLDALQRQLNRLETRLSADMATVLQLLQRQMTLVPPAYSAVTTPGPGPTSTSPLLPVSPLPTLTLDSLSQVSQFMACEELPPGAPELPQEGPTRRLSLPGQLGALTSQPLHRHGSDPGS
How it was run: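 Ki from displacement of a fluorescently labelled dofetilide derivative from membrane homogenates of HEK-293 cells stably expressing hERG (Kv11.1).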

[5] = Apparent permeability in MDCK2-LE cells; assay type: ADME, cell-based, Canis lupus familiaris, MDCK-II; settings: dog
[6] = Apparent intrinsic clearance in human liver microsomes; assay type: ADME, microsome; settings: read-out: CLH(app)
[7] = target: T3, ATP-sensitive inward rectifier potassium channel 1 (Homo sapiens, UniProt P48048); experiment: Inhibition of human ROMK2 expressed in HEK293 cells after 20 mins by Thallos-AM dye based fluorescence assay; assay type: cell-based
T3 sequence (P48048 whole entry): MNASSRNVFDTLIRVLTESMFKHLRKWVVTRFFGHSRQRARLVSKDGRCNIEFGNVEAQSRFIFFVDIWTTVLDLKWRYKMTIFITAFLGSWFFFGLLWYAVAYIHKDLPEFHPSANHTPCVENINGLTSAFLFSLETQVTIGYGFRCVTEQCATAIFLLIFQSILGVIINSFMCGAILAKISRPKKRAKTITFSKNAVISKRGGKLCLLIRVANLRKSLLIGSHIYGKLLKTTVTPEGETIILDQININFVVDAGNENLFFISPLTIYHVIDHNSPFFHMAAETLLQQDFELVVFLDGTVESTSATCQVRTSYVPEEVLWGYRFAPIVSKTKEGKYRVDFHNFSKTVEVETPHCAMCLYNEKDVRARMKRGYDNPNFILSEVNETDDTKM

[8] = target: T4, ATP-sensitive inward rectifier potassium channel 1 (Rattus norvegicus, UniProt P35560); experiment: Inhibition of rat ROMK1 expressed in HEK293 cells after 20 mins by Thallos-AM dye based fluorescence assay; assay type: cell-based
T4 sequence (P35560 whole entry): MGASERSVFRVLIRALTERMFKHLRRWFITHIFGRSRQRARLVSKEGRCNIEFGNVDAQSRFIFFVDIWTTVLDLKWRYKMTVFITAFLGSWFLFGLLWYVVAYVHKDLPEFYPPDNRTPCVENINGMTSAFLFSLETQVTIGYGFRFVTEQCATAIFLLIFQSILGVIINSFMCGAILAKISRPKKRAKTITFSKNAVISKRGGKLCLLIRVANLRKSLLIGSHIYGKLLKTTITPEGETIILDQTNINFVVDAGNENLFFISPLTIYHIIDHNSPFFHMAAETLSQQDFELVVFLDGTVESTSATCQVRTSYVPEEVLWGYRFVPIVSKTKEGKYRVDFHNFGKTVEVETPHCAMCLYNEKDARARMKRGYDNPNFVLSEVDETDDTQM
How it was run: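 Thallium (Tl+) flux assay against rat ROMK1, with concentration-response testing up to 30 µM. IC50 values are geometric means of n≥3 replicates unless otherwise indicated and are also reported as pIC50±SD.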

[9] = target: T3, ATP-sensitive inward rectifier potassium channel 1; experiment: Inhibition of human ROMK1 expressed in HEK293 cells at -75 mV holding potential by whole cell patch clamp method; assay type: cell-based
How it was run: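 Whole-cell patch clamp on human ROMK1. IC50 comes from a global fit to a five-point concentration-response curve with n≥4 per concentration, reported with 95% CI.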

[10] = target: T5, ATP-sensitive inward rectifier potassium channel 1 (Homo sapiens) (UniProt P48048); experiment: (§2) Inhibition of human ROMK1 expressed in HEK293 cells after 20 mins by Thallos-AM dye based fluorescence assay; assay type: cell-based
T5 sequence (whole entry): T3 sequence (P48048 whole entry)
How it was run: (§3)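 Tl+ flux assay on human or rat ROMK1, run as concentration-response. IC50 is the geometric mean of n≥3 replicates, also given as pIC50±SD. Rat ROMK1 testing went up to 30 µM.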

[11] = target: T3, ATP-sensitive inward rectifier potassium channel 1; experiment: as §2; assay type: cell-based; how it was run: as §3
[12] = target: T6, ATP-sensitive inward rectifier potassium channel 1 (Rattus norvegicus) (UniProt P35560); experiment: Inhibition of rat ROMK2 expressed in HEK293 cells at -75 mV holding potential by whole cell patch clamp method; assay type: cell-based
T6 sequence (whole entry): T4 sequence (P35560 whole entry)

[13] = system: T7, ATP-sensitive inward rectifier potassium channel 1 (Homo sapiens), P48048 [N171D]; experiment: Inhibition of human Kir1.1 N171D mutant expressed in HEK293 cells at 100 to 300 nM at -75 mV holding potential by whole cell patch clamp method; assay type: cell-based
T7 sequence (whole entry): T3 sequence (P48048 whole entry) with N171D
How it was run: (§4)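 Whole-cell currents were recorded under voltage clamp in HEK293 cells transiently expressing human ROMK K80M or the human ROMK K80M/N171D double mutant.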

[14] = system: T8, ATP-sensitive inward rectifier potassium channel 1 (Homo sapiens), P48048 [K80M]; experiment: Inhibition of human Kir1.1 K80M mutant expressed in HEK293 cells at 100 to 300 nM at -75 mV holding potential by whole cell patch clamp method; assay type: cell-based; how it was run: as §4
T8 sequence (whole entry): T3 sequence (P48048 whole entry) with K80M

[15] = octanol/sodium phosphate buffer, read-out: logD

| SMILES | logD [3, 15] | Ki [4] [nM] | Papp ([5]; MDCK, read-out: Papp) [×10⁻⁶ cm/s] | CLint scaled [6] [mL/min/kg] | IC50 [7] [nM] | IC50 [8] [nM] | IC50 ([11]; read-out: IC50) [nM] | further results |
| --- | --- | --- | --- | --- | --- | --- | --- | --- |
| Cc1ccc(NS(=O)(=O)c2cc(C(=O)NCc3cccnc3)ccc2C)cc1 | 3 | > 40000 | 15 | 120 | 6500 |  |  | inhibition [1]: 19%; inhibition at 10 µM [2]: 13% |
| Cc1noc(CNC(=O)c2ccc(C)c(S(=O)(=O)Nc3ccc(Cl)cc3)c2)n1 | 3 | > 40000 | 19 | 35 | 85 | > 30000 | 777 | IC50 [9]: 62 nM; inhibition [10]: Dose-dependent effect |
| COc1ccc(C(=O)NC(C)c2cnn(C)n2)cc1S(=O)(=O)Nc1ccc(Cl)cc1 (single isomer, unassigned; (+)) |  | > 40000 |  |  | 13000 |  |  | logD ([3]; octanol/water): 2.7; Papp ([5]; mdck-ii): 11 ×10⁻⁶ cm/s |
| COc1ccc(C(=O)NC(C)c2cnn(C)n2)cc1S(=O)(=O)Nc1ccc(Cl)cc1 (single isomer, unassigned; (-)) [listing 1 of 2 here] |  |  |  |  |  |  |  | inhibition [12]: inactive; inhibition [13]: Active; inhibition [14]: Active; inhibition [10]: Dose-dependent effect |
| COc1ccc(C(=O)NC(C)c2cnn(C)n2)cc1S(=O)(=O)Nc1ccc(Cl)cc1 (single isomer, unassigned; (-)) [listing 2 of 2 here] | 2.6 | 28000 | 16 | < 8 | 160 | > 30000 | 391 | IC50 [9]: 61 nM |
| O=[N+]([O-])c1ccc2nc(COCc3nc4ccc([N+](=O)[O-])cc4[nH]3)[nH]c2c1 |  |  |  |  |  | 420 | 744 |  |
| Cc1ccc(NS(=O)(=O)c2cc(C(=O)NCc3nc(C)no3)ccc2C)cc1 | 2.7 | > 40000 | 20 | 30 | 440 |  |  |  |
| Cc1ccc(C(=O)NCc2cn(C)nn2)cc1S(=O)(=O)Nc1ccc(Cl)cc1 | 2.9 | > 40000 | 19 | < 9 | 86 |  |  |  |
| Cc1ccc(NS(=O)(=O)c2cccc(C(=O)NCc3nc(C)no3)c2)cc1 | 2.3 | > 40000 | 22 | 9 | 17000 |  |  |  |
| COc1ccc(C(=O)NCc2nc(C)no2)cc1S(=O)(=O)Nc1ccc(C)cc1 | 2.3 | > 40000 | 8 | 10 | 1300 |  |  |  |
| Cc1noc(CNC(=O)c2ccc(C)c(S(=O)(=O)Nc3ccc(-c4cnco4)cc3)c2)n1 | 2.2 | > 40000 | 10 | 69 | 35 |  |  |  |
| Cc1noc(CNC(=O)c2ccc(C)c(S(=O)(=O)Nc3ccc(-c4ccno4)cc3)c2)n1 | 2.3 | > 40000 | 6 | 25 | 110 |  |  |  |
| Cc1ccc(C(=O)NCc2cn(C)nn2)cc1S(=O)(=O)Nc1ccc(-c2ccno2)cc1 | 2.4 | > 40000 | 12 | < 8 | 280 | > 30000 | 1040 | IC50 [9]: 104 nM; inhibition [12]: inactive; inhibition [10]: Dose-dependent effect; IC50 ([11]; read-out: pIC50 (converted)): 1260 nM |
